SUMO Mot1 rescue – inhibitors of SUMOylation pathway: yeast Mot1-301 growth rescue | S. cerevisiae Mot1-301 growth rescue, ATP luminescence, 38.5C; percent above DMSO median, 100 means doubled | growth rescue, % at 18.8 µM | hit rate 1% among 320,000;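 active = every valid replicate shows activation above 250% relative to neutral control wells; inactive = the rest, any valid replicate at or below 250%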;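 note: OY570 slx delta 5 strain wells were the positive control but not used for scaling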
Cneo AK release – causes C. neoformans cell lysis | hit rate 0.2% among 360,000 | AID 651654 | lysis activity, % at 15 µM | adenylate kinase release luminescence, 4 h; normalised: neutral wells 0, clomiphene wells 100;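 active = mean lysis activity across replicates of at least 80%, whatever share of replicates individually reach that level; inactive = mean lysis activity below 80%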
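Assay system: Cryptococcus neoformans yeast cells / Dosing: single-point compound dose / Timing: 4 h at 37 °C static, read 1 h later / Measured by: luminescence of released adenylate kinase using an AK detection reagent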
C2C12 statin – suppression of simvastatin myotoxicity; C2C12 myotubes + simvastatin, ATP luminescence, 48 h; scaled: DMSO 0, geranylgeraniol control 100; rescue of ATP level, % at 7.49 µM; hit rate 0.78% among 330,000; AID 602340;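 active = mean ATP rescue above about 67%, or every replicate alone reaching that limit, limit read from the data, passing the limit was not always enough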;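 note: myotubes were challenged with 10 µM simvastatin during compound exposure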
* hit, by the source's call; x = no result shown. Most compounds without a hit are left out; they make up all but 1.5% or so of the library.

SMILES	SUMO Mot1 rescue	Cneo AK release	C2C12 statin
COc1ccc(-c2cccc(C3CC=CC4C3C(=O)N(Cc3ccccc3)C4c3ccc4ccccc4c3)c2)cc1 (centres undefined)	63.9	1.5	-3.0
CN(C)c1ccc2c(c1)[C@@H]1C[C@@H](CC(=O)NCc3ccccc3F)O[C@@H](CO)[C@@H]1O2	x	0.1	2.9
CCOc1ccc(C(=O)N2CCCC(c3nc(-c4cccs4)no3)C2)cc1 (centres undefined)	29.6	7.7	15.1
OC[C@@H]1[C@H](c2ccc(C#Cc3ccccc3)cc2)[C@H]2CN(Cc3cncnc3)CCCCN12	x	0.3	x
CN(C)C(=O)c1ccc(-c2ccc([C@H]3[C@H]4CN(CCC(F)(F)F)CCCCN4[C@H]3CO)cc2)cc1	x	85.2*	-10.8
[O-][n+]1onc2c1CCc1c-2nc(-c2ccccc2)n1OCc1ccccc1	x	-0.1	-8.2
CCS(=O)(=O)c1ccc(-c2csc(-c3ccccc3Cl)n2)c(Cl)c1Cl	-14.6	-1.4	-4.3
C[C@H]1CN([C@@H](C)CO)C(=O)CCCn2nncc2CO[C@@H]1CN(C)S(=O)(=O)c1ccccc1F	x	1.8	6.8
Cc1cc(C(=O)Nc2ccc3c(c2)C(=O)N(C)[C@@H]2CC[C@@H](CC(=O)N[C@@H](C)c4ccccc4)O[C@@H]2CO3)no1	x	83.3*	27.0
COc1cc(C(c2c(C)[nH][nH]c2=O)c2c(C)[nH][nH]c2=O)cc(Cl)c1O	2.3	4.3	42.3
Cc1nn(-c2ccccn2)c(N)c1N=O	39.8	x	x
CCn1cc(CCC(=O)NCc2ccccc2OC)c2ccccc21	6.7	1.8	-2.7
COc1ccc(NC(=O)Nc2ccc3c(c2)C(=O)N([C@H](C)CO)C[C@H](C)[C@@H](CN(C)C(=O)NC(C)C)OCCCC[C@H](C)O3)cc1	x	1.3	x
Cc1ccc(NC(=S)NCc2ccc(Cl)cc2)c(OC(F)F)c1	12.5	344.1*	-12.3
O=C(Nc1ccccc1C(F)(F)F)N1CCC(N2CCCCC2)CC1	295.6*	x	2.3
Fc1ccc(CNC(=S)Nc2ccc(Cl)cc2)cc1	6.0	11.2	-13.5
C[C@@H]1CCCCO[C@@H](CN(C)S(C)(=O)=O)[C@H](C)CN([C@@H](C)CO)C(=O)c2cc(NC(=O)c3ccccc3)ccc2O1	x	56.3	19.0
O=C(c1ccccn1)N1C[C@H]2[C@@H](c3ccccc31)[C@@H](CO)N2C(=O)C1CCOCC1	x	1.5	-3.2
CCN1C(=O)/C(=C2/C=Cc3ccccc3N2C)OC1=S	-6.2	-2.4	117.9*
O=c1cc(N2CCN(c3ccccc3)CC2)[nH]c(=O)n1C1CCCCC1	10.6	x	-120.4
CCOC(=O)c1c(C)[nH]c(C)c1C(=O)CSc1nc2ccccc2[nH]1	452.6*	0.1	x
C[C@@H]1CCCCO[C@H](CN(C)C(=O)Cc2ccccc2)[C@@H](C)CN([C@@H](C)CO)C(=O)c2cc(NC(=O)Nc3ccc4c(c3)OCO4)ccc2O1	x	-1.8	x
C[C@@H]1CN([C@@H](C)CO)C(=O)Cc2cc(NC(=O)C3CCCCC3)ccc2O[C@@H]1CN(C)Cc1ccc(C(F)(F)F)cc1	x	2.2	4.5
COCCc1nnc(NC(=O)Cc2ccccc2)s1	-4.3	6.3	88.5*
CO[C@H]1CN(C)C(=O)c2ccc(NC(=O)Nc3cc(F)ccc3F)cc2OC[C@H](C)N(C(=O)c2cnccn2)C[C@@H]1C	x	-3.8	20.5
SMILES	SUMO Mot1 rescue	Cneo AK release	C2C12 statin
COC(=O)CCC(=O)NC(=S)Nc1sc(C)c(C)c1C(N)=O	-25.1	x	x
C[C@H]1CN([C@@H](C)CO)C(=O)Cc2cc(NC(=O)CCCCCC(=O)Nc3ccccc3N)ccc2O[C@H]1CN(C)Cc1ccc(-c2ccccc2)cc1	x	-0.1	142.3*
CCN(CC)CCCNC(=O)C1CCC(CNS(=O)(=O)c2c(C)cc(C)cc2C)CC1 (centres undefined)	19.5	-1.3	1.5
Cc1ccc(S(=O)(=O)NCC(=O)NCC(=O)OCC(=O)N2CC(=O)Nc3ccccc32)cc1C	16.1	x	x
CC(Cc1ccccc1)N/C=C1\CC(=O)NC1=O (centres undefined)	-9.5	1.6	79.7*
C[C@H](CO)N1C[C@H](C)[C@@H](CN(C)C(=O)Nc2cccc3ccccc23)Oc2ccc(NC(=O)C3CC3)cc2CC1=O	x	-18.0	19.2
COc1ccccc1C(=O)OCC(=O)Nc1cc(S(=O)(=O)N2CCOCC2)ccc1N1CCCC1	407.2*	x	x
N#Cc1ccc(-c2ccc3c(c2)[C@H]2[C@H](CCN2Cc2ccc4c(c2)OCO4)[C@H](CO)N3)cc1	x	0.5	-10.1
C[C@@H]1CN([C@@H](C)CO)C(=O)Cc2cc(NC(=O)Nc3ccc(F)cc3)ccc2O[C@H]1CN(C)C(=O)Nc1ccc2c(c1)OCO2	x	-1.9	-12.8
Cc1ccc(S(=O)(=O)N(C)c2ccc(C(=O)O)cc2)cc1	1.6	1.2	124.7*
COc1ccc(NC(=O)Nc2ccc3c(c2)CC(=O)N([C@@H](C)CO)C[C@@H](C)[C@H](CN(C)C(=O)Nc2cccc4ccccc24)O3)cc1	x	-0.9	78.5*
CC1=C(C(=O)NCc2ccccc2)C(c2cccs2)NC(=S)N1 (centres undefined)	-11.3	3.3	98.1*
Cc1ccc(S(=O)(=O)N[C@H]2CC[C@H](CC(=O)NCc3ccccc3F)O[C@H]2CO)cc1	x	99.7*	-3.3
Cc1ccc(S(=O)(=O)N2[C@@H](c3ccc(Br)cc3)C(C(=O)O)=CC[C@H]2c2ccc(Cl)cc2)cc1	x	-6.3	9.5
CC1CCN(CCOc2cccc(Br)c2)CC1	-8.0	5.5	6.3
COc1ccc(-c2ccc(-c3noc(-c4ccccc4)n3)c(OC)n2)cc1	1.4	0.7	-45.1
Cc1noc(C)c1NC(=O)N(C)C[C@@H]1Oc2ccc(NS(=O)(=O)c3cn(C)cn3)cc2CC(=O)N([C@@H](C)CO)C[C@H]1C	x	2.0	1.5
Cc1cc(N2CCCC2)nc(-c2ccccc2O)n1	-1.3	x	114.6*
CCCNC(=O)C[C@H]1CC[C@H]2[C@@H](COC[C@H](O)CN2C(=O)Nc2cccc(Cl)c2)O1	x	0.7	14.4
COc1ccc(NC(=O)N(C)C[C@H]2Oc3ccc(NC(=O)Nc4ccc5c(c4)OCO5)cc3CC(=O)N([C@@H](C)CO)C[C@H]2C)cc1	x	-5.0	-27.6
CC(=O)Nc1ccc(CN2CCC(N3CCC(C(=O)NC4CC4)CC3)CC2)cc1	x	1.2	1.8
C[C@@H]1CN([C@@H](C)CO)C(=O)c2cc(NC(=O)C3CCCCC3)ccc2O[C@H]1CN(C)Cc1ccc(-c2ccccc2)cc1	x	1.0	4.7
Cn1c(CN2CCOCC2)nnc1SCc1ccccc1	-0.3	-1.4	-3.2
Cc1cccc(OCC(=O)NS(=O)(=O)c2ccc(Br)cc2)c1	379.1	-0.5	x
CCC(=O)N(C)C[C@H]1Oc2cc(-c3ccccc3)ccc2S(=O)(=O)N([C@H](C)CO)C[C@H]1C	x	88.5*	2.0
O=S(=O)(NC1CC2CCC1C2)c1ccc(Br)s1 (centres undefined)	449.8*	1.1	x
O=C(Nc1ccc(F)cc1)Nc1ccc2c(c1)[C@H]1C[C@H](CC(=O)N3CCCCC3)O[C@H](CO)[C@H]1O2	x	-0.9	1.5
Cc1cc(Oc2ccccc2)nc(-c2ccccc2O)n1	6.9	2.0	104.2*
Cc1nn(C)cc1CNC(=O)Nc1ccc(Br)cc1Cl	14.2	4.4	3.7
C[C@@H]1CN([C@H](C)CO)C(=O)c2cc(/C=C/c3ccccc3)cnc2O[C@H]1CN(C)C(=O)Cc1cccnc1	x	15.9	-2.6

Compound activity: PubChem, Broad Institute
